Shown are actives, neighbours in structure and some others; about 5.6% of the full set was active somewhere.
XBP1 UPR activ: activators of adaptive arm of unfolded protein response (XBP1); CHO-XBP1 luciferase reporter, IRE1-XBP1 UPR activation, luminescence; percent of tunicamycin response, DMSO as zero; activation, % at 20 µM; 330,000 compounds, 0.33% hits;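 active = versus positive control, 20 µM dose yields 30% or more activation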;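 note: 100% = tunicamycin at 10 µg/mL and 0% = DMSO only wells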
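Material: CHO cell line with stable XBP1 luciferase reporter; buffer or medium: F12 medium containing 10% fetal bovine serum; compound: single point, 20 µM final compound, 1% DMSO; incubation: 6 h treatment, 37 °C; measured by: glow luminescence from Steady-Glo reagent; evaluation: activation, % of tunicamycin; control set: tunicamycin high, DMSO low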
MPTP inh: blocks calcium-induced mitochondrial swelling | isolated mouse mitochondria, Ca2+ swelling absorbance, 30 min | inhibition, % at 10 µM | 360,000 compounds, 1.4% hits | AID 602449;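 active = inhibition of 50% or more, scaled per plate between neutral and stimulator controls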;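 note: 0% = DMSO wells given calcium and 100% = 1 mM EGTA wells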
CHOP inh: CHOP inhibition in unfolded protein response; CHO-K1 CHOP-promoter luciferase, tunicamycin-induced, 15-18 h; inhibition, % at 10 µM; 220,000 compounds, 3.8% hits;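 active = compounds that reduced the stress-induced luciferase reporter signal by more than about 70% of percent inhibition, limit read from the data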;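 note: 0% = tunicamycin plus vehicle and 100% = wells without tunicamycin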
CHOP UPR activ: apoptotic UPR (CHOP) activation | CHO-CHOP luciferase reporter, luminescence; percent of tunicamycin response over DMSO baseline | AID 449763 | 330,000 compounds, 0.34% hits | activation, % at 10 µM;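 active = at 10 µM dose, activation of 40% or more, normalized to positive control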;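 note: 100% = tunicamycin at 10 µg/mL and 0% = DMSO alone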
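Assay system: CHO-CHOP cells, stable luciferase reporter of PERK-eIF2a-CHOP signalling / Buffer or medium: F12 plus 10% serum / Compound dosing: one dose, 10 µM in 0.5% DMSO / Times: 6 h compound treatment, 37 °C / Technique: luciferase luminescence / Read-out: % reporter activation, DMSO baseline versus tunicamycin full activation / Benchmarks: tunicamycin and DMSO controls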
GRIN3A LBD mod: modulators (binders) of human NR3A ligand-binding domain | AID 1259313 | Tm shift relative to glycine control, % at 25 µM | 340,000 compounds, 2.5% hits | NR3A LBD differential scanning fluorimetry, Tm shift; 0% = protein alone, 100% = glycine-bound protein;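 active = melting temperature shift of at least 10% of the positive control shift, at one fixed dose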
aDG glyco up: alpha-DG glycosylation activation | Pro5-aDG cells, alpha-DG glycosylation AlphaScreen (IIH6); 0% Pro5, 100% B10-LARGE cell signal | 360,000 compounds, 0.22% hits | activation, % at 10 µM;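 active = activation of at least 8% versus controls, or a plate z-score of at least 8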;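 note: Pro5 are CHO cells carrying HIG-tagged alpha-DG that lacks glycosylation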
MPTP counter: Rhodamine 123 counter-screen of mitochondrial pore hits. isolated mitochondria, membrane potential, Rhodamine 123 fluorescence. shares compounds with MPTP inh. inhibition, % at 10 µM. 5,000 compounds, 78% hits; in the data active = inhibition above about 22%;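 note: 0% = DMSO vehicle and 100% = positive control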
MPTP swell DR: dose response confirmation of mitochondrial permeability transition pore inhibitors. 780 compounds, 58% hits. isolated mitochondria swelling, absorbance. shares compounds with MPTP inh. AID 651561. IC50, µM; in the data active = IC50 below about 20 µM
MPTP cs DR: active in counter-screen for permeability transition pore inhibitors; shares compounds with MPTP inh; isolated mitochondria counterscreen, fluorescence read-out; IC50, µM; 780 compounds, 49% hits; AID 651564; in the data active = IC50 below about 80 µM
Active calls of the source: *.

What do the screens show for `COC(=O)C(NC(=O)c1ccc(F)cc1)(Nc1ncc(S(=O)(=O)c2ccc([N+](=O)[O-])cc2)s1)C(F)(F)F` (stereo unspecified)?
XBP1 UPR activ: -2; MPTP inh: 90*; CHOP inh: 1; CHOP UPR activ: 9; GRIN3A LBD mod: 0; aDG glyco up: 0; MPTP counter: 88*

How did Cc1ccc(S(=O)(=O)N2CCCCC2)cc1NC(=O)Nc1ccc(Cl)cc1Cl do in these assays?
XBP1 UPR activ: 8; MPTP inh: 85*; CHOP inh: 33; CHOP UPR activ: 9; GRIN3A LBD mod: 14*; aDG glyco up: 1; MPTP counter: 29*

What do the screens show for `O=C(Nc1cc(Sc2ccccn2)cc([N+](=O)[O-])c1)c1cccc(Cl)c1`?
XBP1 UPR activ: 0; MPTP inh: 95*; CHOP inh: 28; CHOP UPR activ: 1; GRIN3A LBD mod: 7; aDG glyco up: 0; MPTP counter: 76*

What do the screens show for `Cc1ccc2nc(/C(C#N)=C/c3ccccc3C(=O)O)[nH]c2c1`?
XBP1 UPR activ: -4; MPTP inh: -1; CHOP UPR activ: 0; GRIN3A LBD mod: -1; aDG glyco up: 0

What do the screens show for `O=C1CC2c3ccccc3C1C1C(=O)N(Cc3ccccc3)C(=O)C21` (stereo unspecified)?
XBP1 UPR activ: -2; MPTP inh: 1; CHOP inh: 61; CHOP UPR activ: -1; GRIN3A LBD mod: -2; aDG glyco up: 0

How did FC(F)(F)c1cnc(NNC(=S)Nc2ccc(Cl)cc2)c(Cl)c1 do in these assays?
XBP1 UPR activ: 2; MPTP inh: 100*; CHOP inh: 99*; CHOP UPR activ: 6; GRIN3A LBD mod: 18*; aDG glyco up: 2; MPTP counter: 92*

What do the screens show for `O=S(=O)(c1ccc(N2CCCC2)cc1)C(F)(F)F`?
XBP1 UPR activ: 1; MPTP inh: 91*; CHOP inh: 53; CHOP UPR activ: 4; GRIN3A LBD mod: -1; aDG glyco up: 0; MPTP counter: 68*

How did O=C(CCC(=O)c1ccc(Oc2ccccc2)cc1)Nc1cccc(Cl)c1 do in these assays?
XBP1 UPR activ: -2; MPTP inh: 6; CHOP inh: 56; CHOP UPR activ: 0; GRIN3A LBD mod: 2; aDG glyco up: 0

How did Cc1nc(SCC(=O)NC(C)c2ccccc2)c2oc3ccccc3c2n1 (stereo unspecified) do in these assays?
XBP1 UPR activ: 3; MPTP inh: 13; CHOP inh: 6; CHOP UPR activ: -3; GRIN3A LBD mod: -1; aDG glyco up: 3

Results for C[C@H](CO)N1C[C@H](C)[C@@H](CN(C)Cc2ccncc2)Oc2ccc(NC(=O)Cn3cnnn3)cc2C1=O ?
XBP1 UPR activ: -1; MPTP inh: 0; CHOP UPR activ: 1; GRIN3A LBD mod: -2; aDG glyco up: 0

What do the screens show for `CCOC(=O)C1(CCOc2ccccc2)CCN(Cc2ccc(COC)o2)CC1`?
XBP1 UPR activ: 1; MPTP inh: 61*; CHOP inh: -6; CHOP UPR activ: 0; GRIN3A LBD mod: -1; aDG glyco up: 1; MPTP counter: 3; MPTP swell DR: 19*; MPTP cs DR: 37*

What do the screens show for `CC(C)C[C@H](N)c1cn([C@@H](Cc2cc3ccccc3[nH]2)C(=O)N2CCNCC2)nn1`?
XBP1 UPR activ: 1; MPTP inh: 92*; CHOP inh: 14; CHOP UPR activ: 2; GRIN3A LBD mod: 2; aDG glyco up: 0; MPTP counter: -12; MPTP swell DR: 4.9*; MPTP cs DR: >80

What do the screens show for `CCc1nc(SCc2ccc(OCC(C)C)cc2)n[nH]1`?
XBP1 UPR activ: -2; MPTP inh: 86*; CHOP UPR activ: 6; GRIN3A LBD mod: 0; aDG glyco up: 1; MPTP counter: 67*

Results for COc1ccc(CCNC(=O)c2nn(C)cc2Cl)cc1 ?
XBP1 UPR activ: 2; MPTP inh: -1; CHOP inh: 56; CHOP UPR activ: 1; GRIN3A LBD mod: -5; aDG glyco up: 0

Results for Nc1nc2ccccc2n1CCOc1ccccc1Cl ?
XBP1 UPR activ: -7; MPTP inh: 74*; CHOP inh: 69; CHOP UPR activ: 0; GRIN3A LBD mod: 1; aDG glyco up: 1; MPTP counter: 19; MPTP swell DR: 9*; MPTP cs DR: 27*

What do the screens show for `COC(=O)/C(=C(O)\C=C\c1ccccc1[N+](=O)[O-])c1nc2ccccc2[nH]1`?
XBP1 UPR activ: 13; MPTP inh: 1; CHOP UPR activ: 3; GRIN3A LBD mod: -7; aDG glyco up: 0

What do the screens show for `O=C(CCc1nc2ccccc2c(=O)[nH]1)N1CCN(C/C=C/c2ccccc2)CC1`?
XBP1 UPR activ: 0; MPTP inh: 68*; CHOP inh: 43; CHOP UPR activ: 7; GRIN3A LBD mod: -4; aDG glyco up: 1; MPTP counter: 49*

Results for O=C(NNC(=O)c1ccc2ccccc2c1)c1cccc(Br)c1 ?
MPTP inh: 0; GRIN3A LBD mod: 1; aDG glyco up: 0

Results for COc1cccc(CNc2ccc(Br)cn2)c1O ?
XBP1 UPR activ: -1; MPTP inh: 0; CHOP inh: 8; CHOP UPR activ: 3; GRIN3A LBD mod: 1; aDG glyco up: 0

What do the screens show for `O=C(Nc1ccc(N2CCOCC2)c(Cl)c1)c1ccc(F)cc1`?
XBP1 UPR activ: 6; MPTP inh: 1; CHOP UPR activ: 3; GRIN3A LBD mod: -1; aDG glyco up: 0

Results for CC(C)Cn1c(/C=C/c2ccccc2)nc2ccccc21 ?
XBP1 UPR activ: 6; MPTP inh: 2; CHOP inh: 48; CHOP UPR activ: 5; GRIN3A LBD mod: -2; aDG glyco up: 0

How did Cc1ccccc1OCC(=O)OCC(=O)NC1CC1 do in these assays?
XBP1 UPR activ: 3; MPTP inh: -1; CHOP UPR activ: 1; GRIN3A LBD mod: 1; aDG glyco up: 0

How did COc1cc(NC(=O)CN2C(=O)C(=O)N(C3CCCC3)C2=O)cc(OC)c1 do in these assays?
XBP1 UPR activ: -2; MPTP inh: -1; CHOP UPR activ: -1; GRIN3A LBD mod: -36; aDG glyco up: 0

Source: PubChem (several laboratories)
